Assay [1] addresses T1, 89-residue L-CPTI C-terminal peptide, W452A mutant (Rattus norvegicus, UniProt P32198, W452A).
T1 sequence (P32198 381-469 W452A): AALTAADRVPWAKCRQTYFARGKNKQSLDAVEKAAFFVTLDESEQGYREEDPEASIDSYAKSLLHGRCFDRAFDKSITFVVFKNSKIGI
Briefly: FRET from CPTI aromatic amino acids to bound cis-parinaroyl-CoA. The class given is binding. In a few lines: (§1)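 Peptide (0.1 µM in PBS, pH 7.4) was titrated with cis-parinaroyl-CoA at 24°C (0–1000 nM in methods; 0–250 nM in legend), with excitation at 280 nm and a 300–450 nm scan. Spectra were background-corrected and each averaged from 5 replicates. […] Distance was obtained by the Förster equation. Values are mean ± SE, n=5.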

Assay [2] concerns the target T2, 89-residue L-CPTI C-terminal peptide, W391A mutant (Rattus norvegicus, UniProt P32198, W391A).
T2 sequence (P32198 381-469 W391A): T1 sequence (P32198 381-469 W452A) with W11A, A72W
The description is as above. The assay is classed as binding. In a few lines: as §1

Assay [3] concerns the target T2, 89-residue L-CPTI C-terminal peptide, W391A mutant. Briefly: Direct binding of fluorescent cis-parinaroyl-CoA.
The target in assay [4] is T1, 89-residue L-CPTI C-terminal peptide, W452A mutant. The assay is described as follows: Direct binding of fluorescent cis-parinaroyl-CoA.
Assay [5] has as its target T3, 89-residue L-CPTI C-terminal peptide, wild-type (WT) (Rattus norvegicus, UniProt P32198).
T3 sequence (P32198 381-469): T1 sequence (P32198 381-469 W452A) with A72W
The assay is described as follows: FRET from CPTI aromatic amino acids to bound cis-parinaroyl-CoA. The class given is binding. Summed up: as §1

For assay [6], the target named is T2, 89-residue L-CPTI C-terminal peptide, W391A mutant. The assay is described as follows: Quenching of intrinsic aromatic amino acid fluorescence by palmitoyl-CoA. The class given is binding. To be noted: read-out: Quenching Kd, quenching of aromatic amino acid fluorescence of 0.1 µM W391A peptide.
The target in assay [7] is T1, 89-residue L-CPTI C-terminal peptide, W452A mutant. The description is as above. The assay is classed as binding. To be noted: read-out: Quenching Kd, quenching of aromatic amino acid fluorescence of 0.1 µM W452A peptide.
The target is the same in assay [8]. Briefly: Displacement of bound cis-parinaroyl-CoA by palmitoyl-CoA. The class given is binding. To be noted: mutant peptides (W452A), range given for both mutants. In a few lines: (§2)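 Purified 89-residue peptide (0.1 µM in PBS, pH 7.4) was preincubated with 50 nM cis-parinaroyl-CoA for 5 min at 24°C. It was then titrated with palmitoyl-CoA (0–150 nM stated for WT). Excitation was 310 nm and emission was read at 426 nm. Displacement was taken from the fall in fluorescence and plotted as percent change, and Ki was then calculated.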

Assay [9] concerns the target T2, 89-residue L-CPTI C-terminal peptide, W391A mutant. The assay is described as above. The class given is binding. To be noted: mutant peptides (W391A), range given for both mutants. Summed up: as §2
The target in assay [10] is T3, 89-residue L-CPTI C-terminal peptide, wild-type (WT). Described as above. The class given is binding. To be noted: palmitoyl-CoA 0–150nM. Summed up:
as §2

Numbering of substitutions follows the chain as printed.

As for `CC/C=C/C=C\C=C/C=C/CCCCCCCC(=O)SCCNC(=O)CCNC(=O)[C@H](O)C(C)(C)COP(=O)(O)OP(=O)(O)OC[C@H]1O[C@@H](n2cnc3c(N)ncnc32)[C@H](O)[C@@H]1OP(=O)(O)O` (relative stereo) [cis-parinaroyl-CoA], the “Donor Emission R (intermolecular distance)” value amounted to 24.3 ± 0.6 Å in [1] (from donor (W452A) quenching); 23.9 ± 0.6 Å in [2] (from donor (W391A) quenching); 28 ± 1 Å in [5] (from donor (CPTI WT) quenching, Förster equation). The Kd was 51 ± 5 nM in assay [1] (read-out: Donor Emission Kd, from decrease in donor (W452A) fluorescence); 88 ± 9 nM in [2] (read-out: Donor Emission Kd, from decrease in donor (W391A) fluorescence); 52 ± 8 nM in assay [3] (read-out: Cpn-CoA Kd, W391A peptide 0.1 µM, PBS pH 7.4, 24°C, direct fluorescence); 67 ± 10 nM in assay [4] (read-out: Cpn-CoA Kd, W452A peptide 0.1 µM, PBS pH 7.4, 24°C, direct fluorescence); 35 ± 10 nM in [5] (read-out: Donor Emission Kd, from decrease in donor (CPTI WT) fluorescence). The “binding affinity weaker than WT” value in assay [3] (mutant (W391A) versus WT, range given for both mutants) is 5–7 fold; in assay [4] (mutant (W452A) versus WT, range given for both mutants) it was 5–7 fold. Besides, the “intermolecular distance determined from the increased acceptor fluorescence” value in [5] (CPTI WT, acceptor (cis-parinaroyl-CoA) fluorescence) is on record as 38±1 Å.

Regarding `CCCCCCCCCCCCCCCC(=O)SCCNC(=O)CCNC(=O)[C@H](O)C(C)(C)COP(=O)(O)OP(=O)(O)OC[C@H]1O[C@@H](n2cnc3c(N)ncnc32)[C@H](O)[C@@H]1OP(=O)(O)O` [palmitoyl-CoA], the Kd in assay [6] stood at 9 ± 1 nM; in assay [7], 16 ± 2 nM. The cis-parinaroyl-CoA displacement in assay [8] and in assay [9] was 50–60% in each case. In assay [10], the “displacement of cis-parinaroyl-CoA” value was “approximately 70%”.

Source of the values: PMC3149718 (Molecular and cellular biochemistry, 2011).
